The text below walks through data of ChEMBL document CHEMBL5038582, “Adamantyl Isothiocyanates as Mutant p53 Rescuing Agents and Their Structure-Activity Relationships” (J Med Chem, 2021).

By IC50 is commonly meant the concentration that gives 50% inhibition.

Assay [1] deals with Cellular tumor antigen p53 (Homo sapiens) (UniProt P04637). In words: Activation of p53 in human MCF7 cells assessed as increase in MDM2 mRNA expression at 6 uM incubated for 4 hrs by qRT-PCR analysis. It counts as cell-based. The settings on record: filed as activator. Summed up: (§1)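 Cells treated with DMSO or 6 µM test compound for 4 h. RNA extracted, cDNA synthesised, transcript measured by TaqMan qRT-PCR and normalised to GAPDH. Averages from triplicates of repeated experiments, with standard deviation.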
(In general: Quantitative PCR measures a nucleic acid by following its amplification.)

For assay [2], the system named is MDA-MB-231. As to the kind of experiment: Antiproliferative activity against human MDA-MB-231 cells expressing p53 R280K mutant assessed as inhibition of cell growth incubated for 24 hrs by WST-1 assay. It counts as functional, cell-based. The settings on record: MDA-MB-231, 24 h. Summed up:
(§2)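 WST-1 proliferation assay. Compound diluted in DMSO and added to cells at 1% DMSO final. 4,000 cells/well in duplicate; DMSO-only wells as control, cell-free medium wells for background.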
For orientation: Tetrazolium dyes change colour on reduction, which living cells bring about.

The test system of assay [3] is Cellular tumor antigen p53 (Homo sapiens), P04637 [R280K]. As to the kind of experiment: Reactivation of transactivation function to p53 R280K mutant in human MDA-MB-231 cells assessed as increase in NOXA mRNA expression at 6 uM incubated for 4 hrs by qRT-PCR analysis. It counts as cell-based. The settings on record: filed as activator. Put shortly:
as §1

For assay [4], the system named is MDA-MB-468. As to the kind of experiment: Downregulation of p53 R273H mutant expression in human MDA-MB-468 cells at 6 to 12 uM measured after 24 hrs by immunoblot analysis. It counts as functional, cell-based. To be noted: dose 6-12 µM. Summed up: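 24 h exposure to 6 or 12 μM, DMSO control. Lysis in Tris pH 8.0/NaCl/glycerol/NP-40/EDTA buffer with protease inhibitors. 20 µg (MDA-MB-231, MDA-MB-468) or 50 µg (MCF-7) of lysate run on 4-12% SDS-PAGE. Blot probed with p53 DO-1, GAPDH used for reprobe/loading. Triplicate experiments.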

For assay [5], the system named is Cellular tumor antigen p53 (Homo sapiens), P04637 [R280K]. As to the kind of experiment: Reactivation of transactivation function to p53 R280K mutant in human MDA-MB-231 cells assessed as increase in p21 mRNA expression at 6 uM incubated for 4 hrs by qRT-PCR analysis. It counts as cell-based. To be noted: filed as activator. Summed up: as §1
Assay [6] deals with MCF7. In words: Upregulation of p53 mRNA expression in human MCF7 cells at 6 uM measured after 4 hrs by qRT-PCR analysis. It counts as functional, cell-based. Summed up: as §1
The test system of assay [7] is MDA-MB-231. As to the kind of experiment: Inhibition of colony formation in human MDA-MB-231 expressing p53 R280K mutant assessed as decrease in number of colonies at 1.5 to 24 uM incubated for 24 hrs followed by incubation in fresh medium for 10 days by methylene blue staining based analysis. It counts as functional, cell-based. The settings on record: dose 1.5-24 µM. Put shortly: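 500 cells/well seeded 24 h before treatment. Cells exposed to compound or DMSO control for 24 h at 37 °C, then grown 10 days at 37 °C in RPMI with 10% FBS. Colonies fixed in methanol, stained with methylene blue and counted. Survival expressed as percent of DMSO control.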

The subject of assay [8] is MCF7. In words: Upregulation of p53 expression in human MCF7 cells at 6 to 12 uM measured after 24 hrs by immunoblot analysis. It counts as functional, cell-based. To be noted: dose 6-12 µM. Summed up:
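Cells treated with DMSO or compound at 6 or 12 µM for 24 h and lysed. 50 µg MCF-7 lysate resolved by SDS-PAGE and probed with p53 DO-1 antibody. Reprobed with anti-GAPDH as loading control. Run in triplicate.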
(A western blot detects proteins with antibodies after separation by electrophoresis.)

Assay [9] relates to MDA-MB-231. As to the kind of experiment: Antiproliferative activity against human MDA-MB-231 cells expressing p53 R280K mutant assessed as inhibition of cell growth incubated for 72 hrs by WST-1 assay. The settings on record: MDA-MB-231, 72 h. It counts as functional, cell-based. Put shortly:
as §2

Assay [10] concerns MDA-MB-231. In words: Downregulation of p53 R280K mutant expression in human MDA-MB-231 cells at 6 to 12 uM measured after 24 hrs by immunoblot analysis. The settings on record: dose 6-12 µM.
Assay [11] relates to MDA-MB-468. In words: Induction of apoptosis in human MDA-MB-468 cells expressing p53 R273H mutant assessed as decrease in level of uncleaved PARP1 level at 6 to 12 uM measured after 24 hrs by western blotting analysis. It counts as functional, cell-based. To be noted: dose 6-12 µM. Put shortly:
(§3)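 Cells treated with DMSO or compound at 6 or 12 µM for 24 h, then lysed in Tris-Cl pH 8.0/NaCl/glycerol/NP-40/EDTA buffer with protease inhibitors. 100 µg lysate resolved on 4-12% SDS-PAGE and blotted to PVDF. Probed with anti-PARP or anti-caspase 3, then HRP secondary and ECL. GAPDH reprobe as control.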

The test system of assay [12] is MDA-MB-468. As to the kind of experiment: Induction of apoptosis in human MDA-MB-468 cells expressing p53 R273H mutant assessed as decrease in level of uncleaved caspase 3 level at 6 to 12 uM measured after 24 hrs by western blotting analysis. It counts as functional, cell-based. The settings on record: dose 6-12 µM. Put shortly: as §3
The next assay deals with CCD-841CoN. As to the kind of experiment: Cytotoxicity against human CCD841 cells harboring wild type p53 assessed as inhibition of cell growth at 10 to 50 uM incubated for 24 to 72 hrs by WST-1 assay. It counts as functional, cell-based. The settings on record: dose 10-50 µM, time 24-72 hrs.
In assay [13] the test system is MDA-MB-231. As to the kind of experiment: Effect on p53 R280K mutant mRNA expression in human MDA-MB-231 cells at 6 uM measured after 4 hrs by qRT-PCR analysis. It counts as functional, cell-based. Put shortly:
as §1

In assay [14] the target is Cellular tumor antigen p53 (Homo sapiens) (UniProt P04637). As to the kind of experiment: Activation of p53 in human MCF7 cells assessed as increase in p21 mRNA expression at 6 uM incubated for 4 hrs by qRT-PCR analysis. It counts as cell-based. The settings on record: filed as activator. Put shortly: as §1
For assay [15], the system named is Cellular tumor antigen p53 (Homo sapiens), P04637 [R273H]. As to the kind of experiment: Reactivation of transactivation function to p53 R273H mutant in human MDA-MB-468 cells assessed as increase in MDM2 mRNA expression at 6 uM incubated for 4 hrs by qRT-PCR analysis. It counts as cell-based. The settings on record: filed as activator. Put shortly:
as §1

The subject of another assay is MCF-10A. In words: Cytotoxicity against human MCF10A cells expressing wild type p53 assessed as inhibition of cell growth at 10 to 50 uM incubated for 24 to 72 hrs by WST-1 assay. It counts as functional, cell-based. To be noted: dose 10-50 µM, time 24-72 hrs.
Assay [16] concerns MDA-MB-231. As to the kind of experiment: Induction of apoptosis in human MDA-MB-231 cells expressing p53 R280K mutant assessed as increase in level of cleaved PARP1 level at 6 to 12 uM measured after 24 hrs by western blotting analysis. It counts as functional, cell-based. The settings on record: dose 6-12 µM. Summed up: as §3
The subject of assay [17] is MDA-MB-468. As to the kind of experiment: Antiproliferative activity against human MDA-MB-468 cells expressing p53 R273H mutant assessed as inhibition of cell growth incubated for 24 to 72 hrs by WST-1 assay. It counts as functional, cell-based. Summed up:
as §2

The test system of assay [18] is Cellular tumor antigen p53 (Homo sapiens), P04637 [R273H]. In words: Reactivation of transactivation function to p53 R273H mutant in human MDA-MB-468 cells assessed as increase in NOXA mRNA expression at 6 uM incubated for 4 hrs by qRT-PCR analysis. The settings on record: filed as activator. It counts as cell-based. Summed up:
as §1

Assay [19] has as its system MCF7. In words: Induction of apoptosis in human MCF-7 cells expressing wild type p53 assessed increase in number of Annexin-V stained cells at 6 to 12 uM incubated for 24 hrs by AnnexinV-FITC and PI staining based flow cytometry. It counts as functional, cell-based. The settings on record: dose 6-12 µM. Put shortly: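 24 h treatment, DMSO control. Cells scraped, washed in PBS, then given fluorochrome-conjugated Annexin V for 15 min at RT in the dark, followed by PI (0.1 µg/ml) in binding buffer. Read by flow cytometry on LSRFortessa. Annexin V-positive cells expressed relative to the DMSO control.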

Assay [20] has as its target Cellular tumor antigen p53 (Homo sapiens) (UniProt P04637). As to the kind of experiment: Activation of p53 in human MCF7 cells assessed as increase in NOXA mRNA expression at 6 uM incubated for 4 hrs by qRT-PCR analysis. It counts as cell-based. The settings on record: filed as activator. Put shortly:
as §1

Activity calls are given as the source filed them. The rule behind the calls is not given here.

Consider `S=C=NCCCC12CC3CC(CC(C3)C1)C2`, for which the outcome (in assay [1]; in assay [3]; in [5]; with MCF7 [6]; with MDA-MB-468 [11]; in the assay with MDA-MB-468 [12]) was Active. Moreover, the outcome (in assay [14]; in assay [15]; in the assay on MDA-MB-231 [16]; in assay [18]; in [20]) was Active. The IC50 in the assay with MDA-MB-231 [2], with MDA-MB-231 [9] and with MDA-MB-468 [17] was 12 µM throughout. Besides, the inhibition entry with MDA-MB-468 [4] and in the assay with MDA-MB-231 [7] was “Active” throughout. For the same compound, the result in the assay on MCF7 [8], in the assay with CCD-841CoN, in the assay on MDA-MB-231 [13], in the assay on MCF-10A and in the assay on MCF7 [19] was inactive. Besides, in the assay with MDA-MB-231 [10], the “p53 R280K downregulation (active/not active)” value was “Active”.
As for `[Se]=C=NCCC12CC3CC(CC(C3)C1)C2`, the outcome (in assay [1]; in assay [3]; in assay [5]; with MCF7 [6]; in the assay with MCF7 [8]; in the assay with MDA-MB-468 [11]) was Active. Moreover, the result (in the assay on MDA-MB-468 [12]; in [14]; in [15]; with MDA-MB-231 [16]; in assay [18]; in [20]) was Active. The IC50 in the assay with MDA-MB-231 [2], with MDA-MB-231 [9] and in the assay on MDA-MB-468 [17] was 6 µM throughout. The inhibition entry in the assay with MDA-MB-468 [4] and in the assay with MDA-MB-231 [7] was “Active” throughout. Also, in the assay with MDA-MB-231 [10], the “p53 R280K downregulation (active/not active)” value was “Active”. The outcome with CCD-841CoN, with MDA-MB-231 [13], in the assay with MCF-10A and in the assay on MCF7 [19] was inactive.
